Here are results for 18 compounds from ChEMBL document CHEMBL4406904, “Design, synthesis and biological activity of a novel ethylenediamine derivatives as H1 receptor antagonists” (Bioorg Med Chem, 2019).

Each structure is given as a SMILES string. The source made the active and inactive calls. No cut-off for these calls is given here.

The test system of data set [1] is RBL-2H3. The experiment in a line: Antiallergic activity in rat RBL2H3 cells assessed as inhibition of C48/80-induced mast cell degranulation preincubated with compound for 30 mins and then treated with C48/80 for 1 hr by neutral red dye based method. It counts as functional. A digest of the protocol:
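RBL-2H3 cells seeded at 3×10⁵/mL and left overnight at 37 °C, 5% CO₂ to adhere. Medium discarded and cells stained with 0.5% neutral red for 3 min. Degranulated cells counted per 100 mast cells. IC50 taken as the concentration giving half-maximal degranulation. DMSO blank.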

For data set [2], the system named is RBL-2H3. The data set can be described thus: Antiallergic activity in rat RBL2H3 cells assessed as inhibition of C48/80-induced histamine release preincubated with compound for 30 mins followed by C48/80 stimulation for 1 hr. Format: functional, cell-based. Summed up: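 RBL-2H3 cells seeded at 3×10⁵/mL and adhered overnight at 37 °C, 5% CO₂. Histamine in the supernatant derivatized with o-phthalaldehyde after HCl/NaOH addition. IC50 is the concentration halving histamine release. DMSO blank.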

For data set [3], the system named is RBL-2H3. The data set can be described thus: Antiallergic activity in IgE/Ag-stimulated rat RBL2H3 cells assessed as inhibition of HSA-induced beta-hexosaminidase release preincubated with compound for 30 mins and then stimulated with HSA for 15 mins followed by incubation with P-nitrophenyl-N-acetyl-beta-D-glucosaminide for 2 hrs. It counts as functional, cell-based. A digest of the protocol:
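RBL-2H3 cells (3×10⁵/mL) sensitized overnight with anti-DNP IgE at 150 ng·mL⁻¹, then washed twice in PIPES buffer pH 7.0 with glucose and 0.2% BSA. Compound applied for 30 min at 37 °C, then DNP-HSA 20 ng·mL⁻¹ for 15 min; stopped on ice. Supernatant incubated with p-nitrophenyl-N-acetyl-β-D-glucosaminide in citrate pH 4.6 for 2 h at 37 °C. Stopped with carbonate pH 10.2; A405 read. IC50 derived.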

Data set [4] addresses Histamine H1 receptor (Homo sapiens) (UniProt P35367). The experiment in a line: Binding affinity to H1 receptor (unknown origin) at 0.10 umol/L.
Data set [5] has as its system Cavia porcellus. The data set can be described thus: In vivo antiallergic activity in histamine-induced bronchospasm guinea pig model assessed as duration of convulsions at 20 mg/kg, po by Van Arman method. It counts as functional. A digest of the protocol:
(§1)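 Male guinea pigs (220–260 g), fasted 24 h with water, six per group. Compound given orally at 20 mg·kg⁻¹ in 1% CMC-Na. Animals then exposed in a closed cage to aerosolized 0.3% histamine chloride (5 mL). Convulsion (preconvulsion) time recorded; stable beyond 10 min counted as protected. Protection % derived from mean time versus control.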

Data set [6] relates to Cavia porcellus. The data set can be described thus: In vivo antiallergic activity in guinea pig assessed as protection against histamine-induced bronchospasm at 20 mg/kg, po by Van Arman method relative to control. Format: functional. Summed up:
as §1

Data set [7] is described as follows: Acute toxicity in ip dosed histamine-induced bronchospasm guinea pig model. It counts as organism-based, Cavia porcellus. The following applies: in vivo.
Data set [8] deals with Mus musculus. The experiment in a line: Antiallergic activity in mouse assessed as inhibition of histamine-induced increase in capillary permeability by measuring Evans blue dye concentration at 20 mg/kg administered via gavage for 1 week followed by Evans blue dye injection immediately after subcutaneous histamine injection and measured after 15 mins by UV spectrophotometric analysis. Format: functional. A digest of the protocol: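 Mice (20–22 g), 10 per group, half male and half female. Compound suspension gavaged at 20 mg·kg⁻¹ for one week; model group given 0.5% CMC-Na. Backs depilated with 8% sodium sulfide the day before. Histamine phosphate 0.1% (50 μL) injected subcutaneously, with 0.5% Evans blue (25 mg·kg⁻¹) given i.v. via tail vein. Killed after 15 min. Stained skin extracted in acetone–saline for 48 h, centrifuged, OD read at 610 nm.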

The nature of data set [9]: Lipid/water partition co-efficient, log P of the compound. Format: physicochemical.
The nature of data set [10]: Dissociation constant, pKa of the compound. It counts as physicochemical.
In data set [11] the test system is Cavia porcellus. The experiment in a line: In vivo antiallergic activity in histamine-induced bronchospasm guinea pig model assessed as duration of convulsions at 20 mg/kg by Van Arman method.
Data set [12] relates to Cavia porcellus. The data set can be described thus: In vivo antiallergic activity in guinea pig assessed as protection against histamine-induced bronchospasm at 20 mg/kg by Van Arman method relative to control.

Chain of Histamine H1 receptor (Homo sapiens) (P35367 whole entry): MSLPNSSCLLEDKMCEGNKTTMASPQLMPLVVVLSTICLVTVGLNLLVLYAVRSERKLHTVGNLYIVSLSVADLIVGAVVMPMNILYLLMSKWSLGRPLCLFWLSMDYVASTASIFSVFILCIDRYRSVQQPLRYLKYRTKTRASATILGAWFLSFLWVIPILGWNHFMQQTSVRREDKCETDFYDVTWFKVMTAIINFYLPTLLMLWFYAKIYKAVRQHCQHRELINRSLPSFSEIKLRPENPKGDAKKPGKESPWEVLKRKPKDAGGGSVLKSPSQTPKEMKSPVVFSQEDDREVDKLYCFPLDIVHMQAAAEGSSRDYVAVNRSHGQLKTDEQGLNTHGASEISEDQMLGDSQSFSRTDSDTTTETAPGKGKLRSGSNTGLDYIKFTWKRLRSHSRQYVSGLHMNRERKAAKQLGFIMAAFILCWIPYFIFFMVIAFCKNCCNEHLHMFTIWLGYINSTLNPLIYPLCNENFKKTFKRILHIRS

Take `COc1ccc(CN(CCN(C)C)c2ccc(C)cc2)cc1`: the 50% inhibitory concentration (IC50) (in general, the concentration that inhibits the measured activity by half) in data set [1] came out at 55.3 nM; in data set [2], 89.1 nM; in [3], 141 nM. Further, the outcome in data set [4] was Active. Besides, the Time in [5] is 348.1 s. The Activity is 69.62% in data set [6] and 53.59 mg/L in data set [8]. Also, in data set [7], the LD50 (in general, the dose expected to kill half of the subjects tested) stood at 401 mg/kg. For the same compound, in data set [9], the logP – broadly, the decadic logarithm of the partition coefficient of the neutral form, usually between octanol and water – is 4.43. The pKa (usually the pH at which an ionisable group is half protonated) in data set [10] was 9.8.
Turning to `COc1ccc(CN(CCN(C)C)c2ccc(N)cc2)cc1`, the figures for the IC50 in [1], in data set [2] and in data set [3] were 2310 nM, 4060 nM and 8010 nM, respectively. Further, in [9], the logP was found to be 3.13. In addition, in data set [10], the pKa turned out to be 9.8.
On the same counts, the results for `COc1ccc(CCN(CCN(C)C)c2ccccn2)cc1` are 129 nM, 159 nM, 319 nM, 3.59 and 9.5.
Turning to `CN(C)CCC(c1ccc(Cl)cc1)c1ccccn1` (centres undefined) [CHLORPHENIRAMINE], the figures for the IC50 in data set [1], in data set [2] and in data set [3] were 31.8 nM, 53.6 nM and 121 nM, respectively. For the same compound, the results for the Activity in data set [8] and in data set [12] were 56.13 mg/L and 73.43%, respectively. Moreover, the Time in data set [11] is recorded as 367.16 s.
Consider `COc1ccc(CCN(CCN(C)C)c2ccccc2)cc1`, for which the figures for the 50% inhibitory concentration (IC50) in data set [1], in data set [2] and in [3] were 306 nM, 516 nM and 1030 nM, respectively. Moreover, the logP in data set [9] turned out to be 4.21. The same compound displayed a pKa in data set [10] of 9.6.
Turning to `COc1ccc(CCN(CCN(C)C)c2ccc(Cl)cc2)cc1`, the values for the IC50 in data set [1], in [2] and in data set [3] were 89.2 nM, 141 nM and 261 nM, respectively. This compound also returned a logP in data set [9] of 4.78. This compound also yielded a pKa in [10] of 9.5.
As for `COc1ccc(CCN(CCN(C)C)c2ccc(N)cc2)cc1`, the IC50 in data set [1] stood at 2230 nM; in data set [2], 4010 nM; in data set [3], 7960 nM. The compound also registered a logP in [9] of 3.43. The compound also had a pKa in data set [10] of 9.8.
With `COc1ccc(CN(CCN(C)C)c2ccc(N)cn2)cc1`, the IC50 stood at 1340 nM in data set [1], 2110 nM in data set [2] and 4090 nM in data set [3]. This compound registered a logP in data set [9] of 2.56. Moreover, in data set [10], the pKa stood at 9.4.
On to `COc1ccc(CCN(CCN(C)C)c2ccc(Cl)cn2)cc1`, for which the values for the concentration for half-maximal inhibition (IC50) in [1], in data set [2] and in data set [3] were 45.3 nM, 53.1 nM and 72.1 nM, respectively. The outcome in [4] was Active. In addition, the Time in data set [5] stood at 351.1 s. The Activity in data set [6] is on record as 70.22%; in data set [8], 55.67 mg/L. In addition, in data set [7], the LD50 stood at 335 mg/kg. Further, in data set [9], the log partition coefficient (logP) was 4.16. The pKa in [10] was 9.4.
Turning to `COc1ccc(CCN(CCN(C)C)c2ccc(N)cn2)cc1`, the IC50 in [1] amounted to 1210 nM; in data set [2], 1910 nM; in data set [3], 4010 nM. This compound returned a logP in data set [9] of 2.79. Moreover, the pKa in data set [10] was 9.6.
`COc1ccc(CN(CCN(C)C)c2ccc(Cl)cc2)cc1`: the IC50 in [1] turned out to be 18.1 nM; in [2], 40.2 nM; in [3], 71.2 nM. The result in data set [4] was Active. Further, the Time in [5] worked out at 376.58 s. Moreover, the Activity in [6] was determined as 75.32%; in data set [8] it was 65.34 mg/L. The same compound returned a 50% lethal dose (LD50) in data set [7] of 414 mg/kg. Further, the logP in [9] amounted to 4.47. For the same compound, in [10], the pKa worked out at 9.6.
In the case of `COc1ccc(CN(CCN(C)C)c2ccccc2)cc1`, the figures for the IC50 in data set [1], in data set [2] and in data set [3] were 143 nM, 243 nM and 411 nM, respectively. For the same compound, in data set [9], the lipophilicity (logP) was determined as 3.9. This compound displayed a pKa in data set [10] of 9.7.
With `COc1ccc(CN(CCN(C)C)c2ccc(C)cn2)cc1`, the concentration for half-maximal inhibition (IC50) was 28.9 nM in data set [1], 48.6 nM in [2] and 61.2 nM in data set [3]. In addition, the result in [4] was Active. Moreover, the Time in data set [5] is listed as 371.28 s. For the same compound, the values for the Activity in [6] and in data set [8] were 74.26% and 62.16 mg/L, respectively. The same compound came in with a median lethal dose (LD50) in data set [7] of 335 mg/kg. For the same compound, the logP in data set [9] was determined as 3.79. Also, the pKa in data set [10] was 9.6.
In the case of `COc1ccc(CN(CCN(C)C)c2ccc(Cl)cn2)cc1`, the half-inhibitory concentration (IC50) came out at 10.6 nM in [1], 19.2 nM in [2] and 45.5 nM in [3]. Besides, the outcome in [4] was Active. Also, the Time in data set [5] worked out at 398.69 s. In addition, the Activity in [6] turned out to be 79.74%; in [8], 71.26 mg/L. Besides, the LD50 in data set [7] was determined as 324 mg/kg. Moreover, the lipophilicity (logP) in data set [9] turned out to be 3.87. The compound also yielded a pKa in data set [10] of 9.5.
On to `COc1ccc(CN(CCN(C)C)c2ccccn2)cc1` [PYRILAMINE], for which the values for the IC50 in data set [1], in data set [2] and in data set [3] were 81.5 nM, 92.6 nM and 132 nM, respectively. The compound also came in with a logP in [9] of 3.32. Further, the pKa in data set [10] amounted to 9.7.
Take `COc1ccc(CCN(CCN(C)C)c2ccc(C)cn2)cc1`: the 50% inhibitory concentration (IC50) in data set [1] was found to be 83.9 nM; in [2], 102 nM; in [3], 211 nM. In [9], this compound registered a lipophilicity (logP) of 4.06. For the same compound, the pKa in data set [10] amounted to 9.5.
Regarding `COc1ccc(CCN2CCC(Nc3nc4ccccc4n3Cc3ccc(F)cc3)CC2)cc1` [ASTEMIZOLE], the IC50 stood at 53.3 nM in [1], 81.9 nM in data set [2] and 156 nM in data set [3].
As for `COc1ccc(CCN(CCN(C)C)c2ccc(C)cc2)cc1`, the IC50 in [1] stood at 153 nM; in data set [2] it was 289 nM; in data set [3] it was 561 nM. The compound also came in with a logP in data set [9] of 4.68. This compound also gave a pKa in data set [10] of 9.7.
